Converted amounts (≈) assume the structure as drawn. The source made the active and inactive calls.

Usually MIC stands for the smallest concentration in the dilution series that meets the test's criterion for growth inhibition. High values mean a need for much substance, low ones inhibition by little substance.

For assay [1], the system named is Pseudomonas aeruginosa. Description: Antibacterial activity against Pseudomonas aeruginosa MTCC 2453 after 24 hrs by agar dilution method. The conditions noted are these: MTCC 2453, 24 h. In kind it is functional.
Assay [2] has as its system Candida albicans. Briefly: Antifungal activity against Candida albicans MTCC 3017 after 48 hrs by agar dilution method. In kind it is functional. The following applies: MTCC 3017, 48 h. Put shortly: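 Same disk/dilution format as the antibacterial assay, on potato dextrose agar (39 g/L). Compounds were from DMSO stock, loaded at 1 to 80 per disk, in triplicate. Plates were incubated at 28 ± 2 °C for 48 h. MIC was the lowest amount that arrested growth. Equivalent DMSO served as solvent control.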

For assay [3], the system named is Mycobacterium tuberculosis. Briefly: Antibacterial activity against Mycobacterium tuberculosis H37Rv at 32 ug/ml […] by agar dilution method. In kind it is functional, organism-based.
In assay [4] the test system is Escherichia coli. Briefly: Antibacterial activity against Escherichia coli MTCC 739 at 80 ug/ml after 24 hrs by agar dilution method. In kind it is functional, organism-based. Background: Agar dilution tests growth on a series of plates holding different concentrations.
In assay [5] the test system is Micrococcus luteus. Description: Antibacterial activity against Micrococcus luteus MTCC 2470 after 24 hrs by agar dilution method. Type of assay: functional. The conditions noted are these: MTCC 2470, 24 h.
The test system of assay [6] is Staphylococcus. Briefly: Antibacterial activity against Staphylococcus MLS-16 MTCC 2940 after 24 hrs by agar dilution method. Type of assay: functional. The following applies: MLS-16 MTCC 2940, 24 h.
For assay [7], the system named is Staphylococcus aureus. Briefly: Antibacterial activity against Staphylococcus aureus MTCC 96 after 24 hrs by agar dilution method. Type of assay: functional. The following applies: MTCC 96, 24 h.
Assay [8] relates to Raoultella planticola. Briefly: Antibacterial activity against Klebsiella planticola MTCC 530 at 80 ug/ml after 24 hrs by agar dilution method. In kind it is functional, organism-based.
In assay [9] the test system is Bacillus subtilis. Description: Antibacterial activity against Bacillus subtilis MTCC 121 after 24 hrs by agar dilution method. In kind it is functional. The conditions noted are these: MTCC 121, 24 h.
The subject of assay [10] is Micrococcus luteus. Description: Antibacterial activity against Micrococcus luteus MTCC 2470 at 80 ug/ml after 24 hrs by agar dilution method. Type of assay: functional, organism-based.
Assay [11] deals with Pseudomonas aeruginosa. Briefly: Antibacterial activity against Pseudomonas aeruginosa MTCC 2453 at 80 ug/ml after 24 hrs by agar dilution method. In kind it is functional, organism-based.
The subject of assay [12] is Candida albicans. Briefly: Antifungal activity against Candida albicans MTCC 3017 at 20 ug/ml after 24 hrs by disk diffusion method. The conditions noted are these: MTCC 3017, 24 h, read-out: IZ. Type of assay: functional. (A growth-free zone around the sample is the usual read-out of agar diffusion tests.)

Take `O=C1O[C@@H](CNS(=O)(=O)c2cccc3cccnc23)CN1c1ccc(N2CCOCC2)c(F)c1`: the MIC was 6 µg/mL (≈ 12.3 µM) in assay [1]; 20 µg/mL (≈ 41.1 µM) in [2]; 8 µg/mL (≈ 16.4 µM) in assay [5]; 10 µg/mL (≈ 20.6 µM) in [6]; 10 µg/mL (≈ 20.6 µM) in [7]; 8 µg/mL (≈ 16.4 µM) in assay [9]. The outcome in assay [3], in assay [4] and in assay [8] was inactive.
Regarding `CC(=O)Nc1nc(C)c(S(=O)(=O)NC[C@H]2CN(c3ccc(N4CCSCC4)c(F)c3)C(=O)O2)s1`, the MIC in assay [1] is 8 µg/mL (≈ 15.1 µM); in assay [2], 8 µg/mL (≈ 15.1 µM); in assay [6], 8 µg/mL (≈ 15.1 µM); in assay [7] it was 8 µg/mL (≈ 15.1 µM); in [9] it was 10 µg/mL (≈ 18.9 µM). In addition, the result in [4], in [10] and in assay [8] was inactive.
`O=C1O[C@@H](CNS(=O)(=O)c2ccc(F)c(F)c2F)CN1c1ccc(N2CCOCC2)c(F)c1`: the MIC in [1] is 8 µg/mL (≈ 16.3 µM); in [2], 6 µg/mL (≈ 12.3 µM); in assay [6] it was 6 µg/mL (≈ 12.3 µM); in assay [7] it was 6 µg/mL (≈ 12.3 µM); in assay [9], 6 µg/mL (≈ 12.3 µM). Moreover, the outcome in [3], in [4], in [10] and in assay [8] was inactive.
Take `O=C1O[C@@H](CNS(=O)(=O)c2cc(Cl)cc(Cl)c2)CN1c1ccc(N2CCOCC2)c(F)c1`: the MIC in assay [1] was 40 µg/mL (≈ 79.3 µM); in [2] it was 8 µg/mL (≈ 15.9 µM); in [6], 8 µg/mL (≈ 15.9 µM); in assay [7], 8 µg/mL (≈ 15.9 µM); in assay [9], 8 µg/mL (≈ 15.9 µM). Also, the result in [3], in [4], in assay [10] and in assay [8] was inactive.
`O=C1O[C@@H](CNS(=O)(=O)c2ccc(F)c(F)c2)CN1c1ccc(N2CCOCC2)c(F)c1`: the MIC in assay [1], in assay [2], in assay [6] and in assay [9] was 10 µg/mL (≈ 21.2 µM) each time. Also, the result in [3] and in assay [10] was inactive.
For the molecule `CC(=O)c1ccc(S(=O)(=O)NC[C@H]2CN(c3ccc(N4CCSCC4)c(F)c3)C(=O)O2)cc1`, the MIC came to 20 µg/mL (≈ 40.5 µM) in assay [2], 8 µg/mL (≈ 16.2 µM) in assay [6], 8 µg/mL (≈ 16.2 µM) in assay [7] and 10 µg/mL (≈ 20.3 µM) in assay [9]. Also, the result in assay [3], in assay [4], in assay [11], in assay [10] and in assay [8] was inactive.
For `O=C1O[C@@H](CNS(=O)(=O)c2ccc(C(F)(F)F)cc2)CN1c1ccc(N2CCOCC2)c(F)c1`, the MIC in assay [1] was 8 µg/mL (≈ 15.9 µM); in assay [2], 20 µg/mL (≈ 39.7 µM); in assay [5] it was 8 µg/mL (≈ 15.9 µM); in assay [6], 10 µg/mL (≈ 19.9 µM); in assay [7], 10 µg/mL (≈ 19.9 µM); in assay [9], 8 µg/mL (≈ 15.9 µM). Also, the outcome in [3], in [4] and in assay [8] was inactive.
Take `O=C1O[C@@H](CNS(=O)(=O)c2ccc(F)c(Cl)c2)CN1c1ccc(N2CCOCC2)c(F)c1`: the MIC in [2], in assay [5], in assay [6], in assay [7] and in [9] was 6 µg/mL (≈ 12.3 µM) each time. The outcome in assay [3], in assay [4], in assay [11] and in assay [8] was inactive.
For the molecule `O=C1O[C@@H](CNS(=O)(=O)c2cccs2)CN1c1ccc(N2CCSCC2)c(F)c1`, the MIC stood at 4 µg/mL (≈ 8.74 µM) in assay [1]; 4 µg/mL (≈ 8.74 µM) in assay [2]; 6 µg/mL (≈ 13.1 µM) in assay [5]; 4 µg/mL (≈ 8.74 µM) in assay [6]; 4 µg/mL (≈ 8.74 µM) in assay [7]; 2 µg/mL (≈ 4.37 µM) in [9]. The outcome in [3], in assay [4] and in [8] was inactive.
For the molecule `O=C1O[C@@H](CNS(=O)(=O)c2ccc(F)c(Cl)c2)CN1c1ccc(N2CCSCC2)c(F)c1`, the MIC worked out at 20 µg/mL (≈ 39.7 µM) in [2], 8 µg/mL (≈ 15.9 µM) in assay [6], 8 µg/mL (≈ 15.9 µM) in assay [7] and 10 µg/mL (≈ 19.8 µM) in assay [9]. In addition, the outcome in assay [3], in assay [4], in assay [11], in assay [10] and in [8] was inactive.
Consider `O=C1O[C@@H](CNS(=O)(=O)c2cccc(Cl)c2)CN1c1ccc(N2CCOCC2)c(F)c1`, for which the MIC in [2] was 8 µg/mL (≈ 17 µM); in [5], 8 µg/mL (≈ 17 µM); in assay [6], 6 µg/mL (≈ 12.8 µM); in [7] it was 6 µg/mL (≈ 12.8 µM); in assay [9], 6 µg/mL (≈ 12.8 µM). The outcome in assay [3], in assay [4], in assay [11] and in [8] was inactive.
On to `CC(C)(C)OC(=O)N1CCN(c2ccc(N3C[C@H](CNS(=O)(=O)c4ccc(F)cc4)OC3=O)cc2F)CC1`, for which the MIC in [1] was determined as 20 µg/mL (≈ 36.2 µM); in [2], 10 µg/mL (≈ 18.1 µM); in assay [5] it was 10 µg/mL (≈ 18.1 µM); in assay [6], 10 µg/mL (≈ 18.1 µM); in assay [7] it was 10 µg/mL (≈ 18.1 µM); in [9], 20 µg/mL (≈ 36.2 µM). Moreover, the result in [3], in [4] and in assay [8] was inactive.
For the molecule `O=C1O[C@@H](CNS(=O)(=O)c2cc(S(=O)(=O)c3ccccc3)cs2)CN1c1ccc(N2CCSCC2)c(F)c1`, the MIC in assay [1] is 8 µg/mL (≈ 13.4 µM); in assay [2], 8 µg/mL (≈ 13.4 µM); in assay [6], 6 µg/mL (≈ 10 µM); in [7], 6 µg/mL (≈ 10 µM); in assay [9], 8 µg/mL (≈ 13.4 µM). Further, the outcome in assay [3], in assay [4], in [10] and in assay [8] was inactive.
`O=C1O[C@@H](CNS(=O)(=O)c2ccc(Oc3ccccc3)cc2)CN1c1ccc(N2CCOCC2)c(F)c1`: the MIC is 6 µg/mL (≈ 11.4 µM) in assay [2]; 8 µg/mL (≈ 15.2 µM) in [5]; 4 µg/mL (≈ 7.58 µM) in assay [6]; 4 µg/mL (≈ 7.58 µM) in assay [7]; 8 µg/mL (≈ 15.2 µM) in [9]. Further, the outcome in [3], in assay [4], in assay [11] and in [8] was inactive.
As for `CC(=O)Nc1nc(C)c(S(=O)(=O)NC[C@H]2CN(c3ccc(N4CCOCC4)c(F)c3)C(=O)O2)s1`, the MIC in [1] is 8 µg/mL (≈ 15.6 µM); in [2], 20 µg/mL (≈ 38.9 µM); in assay [6], 20 µg/mL (≈ 38.9 µM); in [7], 20 µg/mL (≈ 38.9 µM); in assay [9] it was 8 µg/mL (≈ 15.6 µM). The outcome in assay [4], in assay [10] and in assay [8] was inactive.
As for `CC(=O)c1ccc(S(=O)(=O)NC[C@H]2CN(c3ccc(N4CCOCC4)c(F)c3)C(=O)O2)cc1`, the MIC in [2], in assay [5], in [6], in assay [7] and in assay [9] was 6 µg/mL (≈ 12.6 µM) throughout. For the same molecule, the result in assay [3], in [4], in [11] and in assay [8] was inactive.
As to `O=C1O[C@@H](CNS(=O)(=O)c2ccc(C(F)(F)F)cc2)CN1c1ccc(N2CCSCC2)c(F)c1`, the MIC in assay [1] was 8 µg/mL (≈ 15.4 µM); in assay [2] it was 8 µg/mL (≈ 15.4 µM); in assay [6], 8 µg/mL (≈ 15.4 µM); in [7], 8 µg/mL (≈ 15.4 µM); in [9], 10 µg/mL (≈ 19.2 µM). Moreover, the outcome in assay [3], in assay [4], in assay [10] and in assay [8] was inactive.
As to `OC(Cn1cncn1)(Cn1cncn1)c1ccc(F)cc1F` [FLUCONAZOLE], the MIC in assay [2] turned out to be 1 µg/mL (≈ 3.27 µM). In assay [12], the zone of inhibition at 20 µg/mL worked out at 20 mm.
Take `O=C1O[C@@H](CNS(=O)(=O)c2cccc3cccnc23)CN1c1ccc(N2CCSCC2)c(F)c1`: the MIC worked out at 8 µg/mL (≈ 15.9 µM) in [1]; 8 µg/mL (≈ 15.9 µM) in assay [2]; 6 µg/mL (≈ 11.9 µM) in assay [6]; 6 µg/mL (≈ 11.9 µM) in assay [7]; 8 µg/mL (≈ 15.9 µM) in [9]. Moreover, the outcome in assay [3], in [4], in assay [10] and in [8] was inactive.
`CC(C)(C)OC(=O)N1CCN(c2ccc(N3C[C@H](CNS(=O)(=O)c4ccc(C(F)(F)F)cc4)OC3=O)cc2F)CC1`: the minimal inhibitory concentration (MIC) in [1] is 10 µg/mL (≈ 16.6 µM); in assay [2], 20 µg/mL (≈ 33.2 µM); in [5] it was 20 µg/mL (≈ 33.2 µM); in [6], 10 µg/mL (≈ 16.6 µM); in [7] it was 10 µg/mL (≈ 16.6 µM); in assay [9], 8 µg/mL (≈ 13.3 µM). The outcome in [3], in assay [4] and in [8] was inactive.

Source of the values: ChEMBL document CHEMBL2331333, “Synthesis, biological evaluation of new oxazolidino-sulfonamides as potential antimicrobial agents” (2013).
